MrgX1 antagonist = blocks BAM8-22 activation of human MrgX1 receptor. 310,000 compounds, 1.3% hits. B-score at 10 µM. AID 588676. Q96LB2. MRGX1-HEK293 calcium flux, Fluo-4, BAM8-22 antagonism; stronger effect = lower value;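 active means calcium-response B-score plate-corrected more than 3 library SD below zero, starting fluorescence within 5 deviations, no agonist response on first addition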;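 further: peak minus trough fluorescence over baseline after final BAM8-22 challenge near maximal dose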
Target sequence (Q96LB2 whole entry, looked up): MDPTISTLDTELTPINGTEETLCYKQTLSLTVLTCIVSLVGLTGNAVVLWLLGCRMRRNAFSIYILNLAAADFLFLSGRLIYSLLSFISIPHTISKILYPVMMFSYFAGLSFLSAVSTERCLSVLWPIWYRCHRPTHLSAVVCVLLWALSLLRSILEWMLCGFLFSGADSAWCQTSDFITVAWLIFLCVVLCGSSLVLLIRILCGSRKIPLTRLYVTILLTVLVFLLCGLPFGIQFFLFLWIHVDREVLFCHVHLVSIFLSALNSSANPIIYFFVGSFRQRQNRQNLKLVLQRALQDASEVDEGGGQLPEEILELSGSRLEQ
RGS4 block = human RGS4 inhibition; P49798; 310,000 compounds, 0.45% hits; AID 463165; B-score at 10 µM; HEK293 M3R/RGS4 inducible, Fluo-4 calcium flux; stronger effect = higher value; triggered by carbachol at its EC20;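 active means B-score, a plate-corrected calcium signal, over three deviations above library mean, with baseline fluorescence within five deviations of library mean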;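 further: RGS4 expression induced by doxycycline in cells with stable M3 receptor; B-score is computed from the integrated fluorescence ratio over baseline after carbachol; higher B-score means a larger calcium signal and so more RGS4 inhibition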
Target sequence (P49798 whole entry, looked up): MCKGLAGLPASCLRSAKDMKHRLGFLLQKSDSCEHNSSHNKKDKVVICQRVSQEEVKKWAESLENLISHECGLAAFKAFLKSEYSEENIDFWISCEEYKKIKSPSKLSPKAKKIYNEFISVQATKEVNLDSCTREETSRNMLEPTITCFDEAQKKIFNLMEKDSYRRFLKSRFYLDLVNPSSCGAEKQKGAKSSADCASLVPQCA
MrgX1 PAM = allosterically activates human MrgX1 receptor signaling; Q96LB2; MrgX1-HEK293, Fluo-4 calcium flux, FDSS; stronger effect = higher value; B-score at 10 µM; 310,000 compounds, 0.63% hits;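 active means plate-corrected calcium response at least 3 library SD above typical, normal starting fluorescence, not activating the receptor alone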;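 further: compound read alongside a low EC10 to EC30 dose of BAM8-22 agonist; peak minus trough fluorescence over baseline measured at the second addition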
MrgX1 ag = agonists of human MrgX1 receptor | Q96LB2 | MrgX1-HEK293 cells, Fluo-4 calcium fluorescence, agonist mode; stronger effect = higher value | B-score at 10 µM | 310,000 compounds, 0.44% hits | AID 588627;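 active means calcium response B-score plate-corrected fluorescence ratio at least 3 library SD, with starting fluorescence B-score inside 5 SD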
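Test system: HEK293 cells stably expressing human MrgX1 receptor; amount: 15,000 cells per well; doses: compound delivered in addition one of three; times: overnight plating before 1 h dye loading; detection: Fluo-4 NW calcium-flux fluorescence, kinetic read; read-out basis: B-scored fluorescence response ratio; controls: positive and negative controls per plate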
RGS4 act = potentiators or activators of RGS4 | B-score at 10 µM | HEK293 M3R/inducible RGS4, carbachol calcium flux Fluo4; stronger effect = lower value | AID 463111 | 310,000 compounds, 0.92% hits;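 active means B-score of the integrated calcium signal more than 4 SD below the library mean, with starting fluorescence not abnormally high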;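 further: negative B-score means reduced calcium response which marks RGS4 activation or potentiation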
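Detection: kinetic calcium fluorescence imaging with Fluo4-AM dye, 2 µM / Material: HEK293 cells with stable M3R and inducible RGS4 / Schedule: recording 10 s baseline at 1 Hz, 100 s post-agonist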
MrgX1 ag reconf = reconfirmed activator of human MrgX1 receptor signaling; shares compounds with MrgX1 ag; MrgX1-HEK293, Fluo-4 calcium fluorescence, FDSS; activation, % at 10 µM; 600 compounds, 78% hits;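 active means calcium signal rise, corrected for plate position, at least 3 library SD high, with starting brightness within 5 such deviations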
HEK293 Ca flux = activity in parental HEK293 cells lacking MrgX1; fluorescence ratio F(max-min)/F0 at 10 µM; 4,000 compounds, 2% hits; shares compounds with MrgX1 antagonist; Fluo-4 calcium fluorescence, FDSS;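 active means duplicate-averaged calcium fluorescence ratio at least three times the standard deviation of buffer wells, a nonspecific response in parental cells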
HEK293 Ca counter = counter-screen for MrgX1 allosteric activators: effect in parental HEK293 cells | shares compounds with MrgX1 antagonist | parental HEK293 calcium flux, Fluo-4 fluorescence ratio; stronger effect = higher value | fluorescence ratio F(max-min)/F0 at 10 µM | 4,000 compounds, 0.4% hits | AID 624114;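 active means calcium fluorescence ratio, averaged over duplicates, at least 3 SD of the buffer-well ratio, meaning a nonspecific response in receptor-free cells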;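 further: untransfected parental HEK293 lacking MrgX1 used as counterscreen for MrgX1 allosteric activators; fluorescence change taken during the second addition on a kinetic imager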
HEK293 Ca cntr2 = activity in parental HEK293 cells lacking MrgX1 receptor; shares compounds with MrgX1 antagonist; Fluo-4 calcium fluorescence (FDSS); stronger effect = higher value; fluorescence ratio F(max-min)/F0 at 10 µM; 4,000 compounds, 8.7% hits; AID 624115;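 active means calcium fluorescence ratio at least three times the spread of buffer wells, meaning a non-specific response in parental cells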
Numbers stand for hits; – = inactive; · = no result given. A selection: hits, their analogues and other compounds. The true share with any hit is near 3.5%.

SMILES	MrgX1 antagonist	RGS4 block	MrgX1 PAM	MrgX1 ag	RGS4 act	MrgX1 ag reconf	HEK293 Ca flux	HEK293 Ca counter	HEK293 Ca cntr2
COc1ccc(S(=O)(=O)N2CCc3cc4c(cc3C2C)OCCCO4)cc1 (centres undefined)	–	–	–	–	–	·	·	·	·
CC(C)OC(=O)CSc1nnc(-c2ccncc2)n1N	–	–	–	41	–	–	–	–	–
COC(=O)c1ccccc1NC(=O)C1CCN(C(=O)c2ccc(OC)cc2)CC1	–	–	–	–	–	·	·	·	·
COc1ccc(C2CC(c3ccccc3)Nc3nc(NC(=O)c4ccco4)nn32)cc1 (centres undefined)	–	–	–	–	–	·	·	·	·
COC(=O)CSc1nc(C)cc(C(F)(F)F)c1C#N	–	–	–	–	–	·	·	·	·
O=C(CCc1nnc(-c2ccc3c(c2)OCO3)o1)NC(c1cccnc1)C(F)(F)F (centres undefined)	–	–	–	–	–	·	·	·	·
O=C(CCc1ccccc1)NNC(=S)NC(=O)c1ccc(Cl)cc1	–	–	–	141	–	696%	–	–	126
Cc1cccc2c1Sc1ccccc1CC2=O	–	–	–	33	–	113%	–	–	–
Cc1ccc(NC(=O)OCc2cccs2)cc1	–	–	–	–	–	·	·	·	·
NC1=NC[C@@H](Cc2ccc(O)cc2)N1CCc1cccc(F)c1	–	–	–	31	–	171%	–	–	–
O=C(NNC(=S)NC(=O)C12CC3CC(CC(C3)C1)C2)c1ccncc1	–	–	–	117	–	600%	–	–	121
O=C(CCC1CCN(Cc2ccccc2Cl)CC1)NC1CC1	–	–	–	–	–	·	·	·	·
CC1(C(=O)NC(=S)NNC(=O)c2ccncc2)CCCCC1	–	–	–	87	–	489%	–	–	101
O=C(COC(=O)[C@H](Cc1ccccc1)NC(=O)c1cccs1)NC1CCCCC1	–	–	–	30	–	195%	–	–	46
COc1ccc(C2C=C(c3ccccc3)Nc3nnnn32)cc1 (centres undefined)	–	–	–	33	–	–	–	–	–
NC1=NC2=C(CCCC2)C2(CCCCC2)S1	–	–	–	32	–	160%	–	–	–
CCOC(=O)c1c(CSC(=N)N)n(C)c2cc(Br)c(OC(C)=O)cc12	–	–	–	46	–	188%	–	–	–
Cc1cc(N2CCCCC2)nc(NCc2ccccc2)n1	–	–	–	83	–	340%	–	–	–
O=C(Nc1nnc(-c2ccc3c(c2)CCCC3)o1)c1ccccc1	–	–	–	28	–	140%	–	–	51
c1csc(C2C3=C(Nc4ncnn42)c2ccccc2OC3)c1 (centres undefined)	–	–	–	31	–	122%	–	–	–
O=S(=O)(Nc1c(O)ccc2ccccc12)c1ccccc1	–	–	–	29	–	–	–	–	–
Cc1cc2oc(=O)cc(Cn3ncc(Cl)c(Cl)c3=O)c2cc1Cl	–	–	–	–	–	·	·	·	·
CC(=O)NS(=O)(=O)c1ccc(NC(=O)c2ccc3c(c2)OCO3)cc1	·	–	·	·	–	·	·	·	·
CC(=O)Cc1nsc(NC(=O)c2oc(-c3ccccc3Cl)cc2C)n1	–	–	–	36	–	112%	–	–	–
CC1(C)CC(=O)C(C(C2=C(O)CC(C)(C)CC2=O)c2ccc(Cl)c([N+](=O)[O-])c2)C(=O)C1 (centres undefined)	–	–	–	91	–	–	–	–	–
SMILES	MrgX1 antagonist	RGS4 block	MrgX1 PAM	MrgX1 ag	RGS4 act	MrgX1 ag reconf	HEK293 Ca flux	HEK293 Ca counter	HEK293 Ca cntr2
CN1CCCN(C(=O)CSc2ccccc2)CC1	–	–	–	–	–	·	·	·	·
CN(C)CCOC(c1ccccc1)c1ccccc1	–	–	–	–	–	·	·	·	·
COC(=O)c1ccccc1N(C)S(C)(=O)=O	–	–	–	–	–	·	·	·	·
Cc1[nH][nH]c(=O)c1C(c1ccc(-c2cccc(Cl)c2)o1)c1c(C)[nH][nH]c1=O	–	–	–	29	–	198%	–	–	56
Cc1cccc([C@@H]2[C@@H]3C(=O)N(Cc4ccccc4)C(=O)[C@@H]3[C@]3(C)C(=O)N(c4cccc(Cl)c4)C(=O)N23)c1	–	–	–	–	–	·	·	·	·
Cc1sc2ncnc(N(C)C3CCCCC3)c2c1C	–	–	–	38	–	–	–	–	–
COc1ccc2c(c1)OC[C@H]1[C@H]2N2C(=O)c3cc(OC)c(OC)cc3NC(=O)[C@@]2(C)[C@H]1c1ccccc1	–	·	–	–	·	·	·	·	·
O=C(NCC1COc2ccccc2O1)c1ccc(Br)s1 (centres undefined)	–	–	–	–	–	·	·	·	·
COc1ccc(/C=C2/SC(=O)N(CCNC(=O)C3COc4ccccc4O3)C2=O)cc1 (centres undefined)	–	–	–	–	–	·	·	·	·
CC(=O)CSc1cc(-c2ccccc2)nc2ncnn12	–	–	–	–	–	·	·	·	·
O=C(CCCN1Cc2ccccc2C1)c1ccc(F)cc1	–	–	–	38	–	145%	–	–	–
O=C(O)C/C(=C\c1cc(Cl)c2c(c1)OCO2)c1nc2ccccc2s1	–	–	–	35	–	91%	–	–	–
CCOC(=O)c1ccc2c(c1)N(CC#N)C(=O)C(C)(C)O2	–	–	–	50	–	109%	–	–	46
O=C(C1CC1)N1N=C(c2ccccc2)CC1(O)C(F)(F)F (centres undefined)	–	–	–	–	–	·	·	·	·
COc1cc(/C=C2\C(=N)N3N=CSC3=NC2=O)ccc1OS(=O)(=O)c1ccccc1	–	–	–	73	–	383%	–	–	77
COc1ccc(CCNC(=O)C(C)OC(=O)c2nsc(Cl)c2Cl)cc1OC (centres undefined)	–	–	–	–	–	·	·	·	·
C/C(=N\NC(=O)c1ccc(Cn2cc(Br)cn2)o1)c1cccc(NC(=O)C(C)(C)C)c1	–	–	–	–	–	·	·	·	·
Cc1ccc(-c2[nH]c(-c3ccccc3)nc2SCC(=O)NCC2CCCO2)cc1 (centres undefined)	–	–	–	34	–	239%	–	–	49
O=C(COc1cccc(NC(=O)c2ccccc2)c1)c1ccccc1	–	–	–	–	–	·	·	·	·
O=C(Nc1ccc(Cl)cc1Cl)c1ccc2c(=O)n3c(nc2c1)CCC3	–	–	–	85	–	462%	–	–	107
Cc1ccc2nc(/C(C#N)=C\c3ccc(N4CCOCC4)o3)[nH]c2c1	–	–	–	68	–	–	0.33	–	–
Cc1nnsc1S(=O)c1ccccc1Cl (centres undefined)	–	–	–	–	–	·	·	·	·
COC(=O)c1ccc(NC(=S)NC2CCCCC2)cc1	–	–	–	–	–	·	·	·	·
